From ChEMBL document CHEMBL4043076, “Hormonemate Derivatives from Dothiora sp., an Endophytic Fungus” (J Nat Prod, 2017)

How the values were obtained:
Type in all cases: functional, cell-based
HepG2 = experiment: Cytotoxicity against human HepG2 cells assessed as reduction in cell viability incubated for 24 hrs by MTT assay; conditions: HepG2, 24 h
Procedure, shortened: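 HepG2 (ATCC) grown in Eagle's MEM with 10% FBS, 2 mM L-glutamine, 1 mM sodium pyruvate and 100 μM nonessential amino acids at 37 °C, 5% CO2. Seeded at 20000 cells/well for the 24 h assay. Compounds were run in triplicate at 10 two-fold dilutions from 40 μg/mL, with 0.5% DMSO maximum. Viability was read by MTT reduction and IC50 determined.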

MIA PaCa-2 = experiment: Cytotoxicity against human MIAPaCa2 cells assessed as reduction in cell viability incubated for 24 hrs by MTT assay; conditions: MIA PaCa-2, 24 h
Procedure, shortened: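 MiaPaca_2 (ATCC CRL-1420) cultured in DMEM with 10% FBS, 2.5% horse serum, 1% L-glutamine and 1% penicillin/streptomycin at 37 °C, 5% CO2. Seeding was 20000 cells/well for the 24 h assay. Compounds were tested in triplicate over 10 two-fold dilutions from a 40 μg/mL top concentration, with 0.5% DMSO as negative control. MTT reduction was used for IC50.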

MCF7 = experiment: Cytotoxicity against human MCF7 cells assessed as reduction in cell viability incubated for 24 hrs by MTT assay; conditions: MCF7, 24 h
Procedure, shortened: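 MCF-7 (ATCC HTB-22) kept in MEM with 10% FBS, glutamine, pyruvate and nonessential amino acids plus 0.01 mg/mL bovine insulin at 37 °C, 5% CO2. Plated at 30000 cells/well for the 24 h exposure. Triplicate 10-point, 2-fold serial dilutions from 40 μg/mL were used, with DMSO ≤0.5%. MMS served as positive control. The MTT viability read-out gave the IC50.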

| Structure (SMILES) | IC50 (HepG2) [µM] | IC50 (MIA PaCa-2) [µM] | IC50 (MCF7) [µM] |
| --- | --- | --- | --- |
| CC[C@H](C)[C@@H](O)C(=O)O[C@@H](C(=O)O[C@@H](C(=O)O[C@@H](C(=O)OC[C@@H](O)[C@@H](O)[C@H](O)CO)[C@@H](C)CC)[C@@H](C)CC)[C@@H](C)CC | > 65.7 | > 65.7 | > 65.7 |
| CC[C@H](C)[C@@H](O)C(=O)O[C@@H](C(=O)O[C@@H](C(=O)O[C@@H](C(=O)O[C@@H](C(=O)O[C@H](CO)[C@@H](O)[C@H](O)[C@H](O)CO)[C@@H](C)CC)[C@@H](C)CC)[C@@H](C)CC)[C@@H](C)CC | 36.2 | > 53.2 | 18.3 |
| CC[C@H](C)[C@@H](O)C(=O)O[C@@H](C(=O)O[C@@H](C(=O)O[C@@H](C(=O)O[C@@H](C(=O)O[C@H](CO)[C@@H](O)[C@H](O)CO)[C@@H](C)CC)[C@@H](C)CC)[C@@H](C)CC)[C@@H](C)CC | 26.2 | 36.4 | 19 |
| CC[C@H](C)[C@@H](O)C(=O)O[C@@H](C(=O)O[C@@H](C(=O)O[C@@H](C(=O)O[C@@H](C(=O)OC[C@@H](O)[C@@H](O)CO)[C@@H](C)CC)[C@@H](C)CC)[C@@H](C)CC)[C@@H](C)CC | 28.7 | > 57.8 | 11.1 |
| CC[C@H](C)[C@@H](O)C(=O)O[C@@H](C(=O)O[C@@H](C(=O)O[C@@H](C(=O)O[C@@H](C(=O)O[C@@H]([C@H](O)[C@H](O)CO)[C@H](O)CO)[C@@H](C)CC)[C@@H](C)CC)[C@@H](C)CC)[C@@H](C)CC | > 53.2 | > 53.2 | 27.8 |
| CC[C@H](C)[C@@H](O)C(=O)O[C@@H](C(=O)O[C@@H](C(=O)O[C@@H](C(=O)O[C@@H](C(=O)OC[C@@H](O)[C@@H](O)[C@H](O)CO)[C@@H](C)CC)[C@@H](C)CC)[C@@H](C)CC)[C@@H](C)CC | 29 | > 55.4 | 15.6 |
| CC[C@H](C)[C@@H](O)C(=O)O[C@@H](C(=O)O[C@@H](C(=O)O[C@@H](C(=O)O[C@@H](C(=O)OC[C@@H](O)[C@@H](O)[C@H](O)[C@H](O)CO)[C@@H](C)CC)[C@@H](C)CC)[C@@H](C)CC)[C@@H](C)CC | > 53.2 | > 53.2 | 24.3 |
| COc1cccc2c1C(=O)c1c(O)c3c(c(O)c1C2=O)C[C@@](O)(C(=O)CO)C[C@@H]3O[C@H]1C[C@H](N)[C@H](O)[C@H](C)O1 [DOXORUBICIN] | 0.2 | 1.9 | – |
